# Active and inactive are the calls of the source. The calls are words filed in the database; no cut-off is given here.
# What was measured:
# [1] = target: T1, Extracellular calcium-sensing receptor (Homo sapiens, UniProt P41180); test: Binding affinity to human parathyroid calcium receptor 1 expressed in HEK293 4.0-7 cells by radioligand binding assay; type: cell-based
# T1 sequence (P41180 whole entry): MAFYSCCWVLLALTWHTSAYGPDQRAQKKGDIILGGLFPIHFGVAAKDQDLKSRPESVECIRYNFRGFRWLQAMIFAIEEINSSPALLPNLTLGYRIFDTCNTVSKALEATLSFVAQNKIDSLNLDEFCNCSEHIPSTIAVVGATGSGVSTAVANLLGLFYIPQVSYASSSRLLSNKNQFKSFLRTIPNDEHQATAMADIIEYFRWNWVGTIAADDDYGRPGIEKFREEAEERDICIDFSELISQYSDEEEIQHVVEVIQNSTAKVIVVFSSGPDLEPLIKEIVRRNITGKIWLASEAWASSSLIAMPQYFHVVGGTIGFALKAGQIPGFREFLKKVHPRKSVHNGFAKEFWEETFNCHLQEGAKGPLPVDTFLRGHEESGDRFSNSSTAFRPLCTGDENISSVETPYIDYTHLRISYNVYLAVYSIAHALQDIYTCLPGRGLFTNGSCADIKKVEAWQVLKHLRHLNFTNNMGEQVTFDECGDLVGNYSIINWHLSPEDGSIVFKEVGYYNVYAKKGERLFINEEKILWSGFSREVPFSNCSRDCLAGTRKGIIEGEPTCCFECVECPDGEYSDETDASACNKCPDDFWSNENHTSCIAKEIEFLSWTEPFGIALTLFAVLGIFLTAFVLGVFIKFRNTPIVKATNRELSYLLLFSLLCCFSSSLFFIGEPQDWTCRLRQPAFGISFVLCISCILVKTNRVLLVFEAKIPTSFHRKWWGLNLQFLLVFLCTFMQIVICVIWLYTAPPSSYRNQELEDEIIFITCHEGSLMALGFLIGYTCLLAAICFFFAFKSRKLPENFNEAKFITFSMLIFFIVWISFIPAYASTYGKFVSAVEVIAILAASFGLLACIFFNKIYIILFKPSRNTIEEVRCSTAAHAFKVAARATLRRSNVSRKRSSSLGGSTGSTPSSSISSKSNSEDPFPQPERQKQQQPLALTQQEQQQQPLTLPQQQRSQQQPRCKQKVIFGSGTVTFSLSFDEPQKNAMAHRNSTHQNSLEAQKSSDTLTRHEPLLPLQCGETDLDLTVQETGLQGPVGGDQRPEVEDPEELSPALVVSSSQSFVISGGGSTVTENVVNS
# Summary of the method: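 Membranes from HEK293 4.0-7 cells stably expressing human CaR (4-10 µg) in 50 mM Tris-HCl pH 7.4, 1 mM EDTA, 3 mM MgCl2, 0.1% gelatin, 10% EtOH. Incubated with 2 nM 3H antagonist or 3H calcimimetic ligand for 30 min at 4 °C, then filtered onto PEI-treated GF/C and counted by scintillation. Nonspecific binding taken with 100-fold excess of unlabeled homologous ligand.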
# [2] = Antagonist activity at human calcium receptor 1 expressed in HEK293 4.0-7 cells assessed as inhibition of extracellular calcium-induced increase in intracellular calcium level by FLIPR assay; type: functional, cell-based
# Summary of the method: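 HEK293 cells stably expressing human CaR, seeded 15K cells/well and grown 48 h at 37 °C. Loaded 45 min at 37 °C with Fluo4 (2 µM final) and probenecid (2.5 mM final) in HBSS with 0.75 mM Ca. Compound (top 25 µM final) was added 5 min at room temperature, then EC80 CaCl challenge, with FLIPR fluorescence read for 65 s.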
# [3] = target: Beta-2 adrenergic receptor (Homo sapiens, UniProt P07550); test: Binding affinity to beta2 adrenoceptor
# Sequence of Beta-2 adrenergic receptor (P07550 whole entry): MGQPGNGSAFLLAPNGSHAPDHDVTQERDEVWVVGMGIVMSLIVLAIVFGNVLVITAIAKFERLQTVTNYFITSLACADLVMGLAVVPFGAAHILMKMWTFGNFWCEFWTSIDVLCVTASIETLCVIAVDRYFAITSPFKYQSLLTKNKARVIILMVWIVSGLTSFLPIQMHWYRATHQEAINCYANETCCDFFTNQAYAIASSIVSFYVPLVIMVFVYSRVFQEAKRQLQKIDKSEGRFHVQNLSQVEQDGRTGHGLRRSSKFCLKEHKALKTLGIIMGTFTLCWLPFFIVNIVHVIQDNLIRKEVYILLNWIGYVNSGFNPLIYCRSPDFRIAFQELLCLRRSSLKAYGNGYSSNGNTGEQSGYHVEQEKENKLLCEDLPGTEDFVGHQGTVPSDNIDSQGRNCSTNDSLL
# [4] = target: Beta-3 adrenergic receptor (Homo sapiens, UniProt P13945); test: Binding affinity to beta3 adrenoceptor
# Sequence of Beta-3 adrenergic receptor (P13945 whole entry): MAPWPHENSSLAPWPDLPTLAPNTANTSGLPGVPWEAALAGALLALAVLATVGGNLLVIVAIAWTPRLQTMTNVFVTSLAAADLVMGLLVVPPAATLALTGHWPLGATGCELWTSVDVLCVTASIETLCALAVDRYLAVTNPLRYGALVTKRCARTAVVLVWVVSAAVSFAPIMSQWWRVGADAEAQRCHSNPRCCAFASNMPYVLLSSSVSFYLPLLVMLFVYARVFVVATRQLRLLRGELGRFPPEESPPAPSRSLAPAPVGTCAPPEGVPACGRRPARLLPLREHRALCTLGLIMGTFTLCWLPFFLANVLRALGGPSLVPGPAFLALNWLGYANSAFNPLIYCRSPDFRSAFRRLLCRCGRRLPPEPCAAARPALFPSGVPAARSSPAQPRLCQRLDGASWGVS
# [5] = target: Sodium-dependent serotonin transporter (Homo sapiens, UniProt P31645); test: Binding affinity to serotonin transporter
# Sequence of Sodium-dependent serotonin transporter (P31645 whole entry): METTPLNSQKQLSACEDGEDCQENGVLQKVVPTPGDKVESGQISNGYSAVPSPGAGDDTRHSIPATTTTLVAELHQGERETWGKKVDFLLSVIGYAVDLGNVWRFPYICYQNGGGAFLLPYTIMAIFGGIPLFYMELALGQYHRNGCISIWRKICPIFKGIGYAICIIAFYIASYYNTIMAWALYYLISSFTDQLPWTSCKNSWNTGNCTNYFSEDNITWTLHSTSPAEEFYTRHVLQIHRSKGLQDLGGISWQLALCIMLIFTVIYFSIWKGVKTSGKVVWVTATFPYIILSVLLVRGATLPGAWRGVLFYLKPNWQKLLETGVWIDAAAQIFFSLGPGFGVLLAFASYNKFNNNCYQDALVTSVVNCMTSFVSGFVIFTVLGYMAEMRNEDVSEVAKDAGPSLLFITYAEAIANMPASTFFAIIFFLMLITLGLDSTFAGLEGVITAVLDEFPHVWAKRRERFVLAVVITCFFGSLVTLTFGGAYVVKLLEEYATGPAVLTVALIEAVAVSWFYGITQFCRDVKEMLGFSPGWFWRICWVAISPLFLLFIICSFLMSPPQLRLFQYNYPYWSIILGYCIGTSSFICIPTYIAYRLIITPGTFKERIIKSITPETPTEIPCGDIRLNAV
# [6] = target: Cytochrome P450 2D6 (Homo sapiens, UniProt P10635); test: Binding affinity to CYP2D6; type: ADME
# Sequence of Cytochrome P450 2D6 (P10635 whole entry): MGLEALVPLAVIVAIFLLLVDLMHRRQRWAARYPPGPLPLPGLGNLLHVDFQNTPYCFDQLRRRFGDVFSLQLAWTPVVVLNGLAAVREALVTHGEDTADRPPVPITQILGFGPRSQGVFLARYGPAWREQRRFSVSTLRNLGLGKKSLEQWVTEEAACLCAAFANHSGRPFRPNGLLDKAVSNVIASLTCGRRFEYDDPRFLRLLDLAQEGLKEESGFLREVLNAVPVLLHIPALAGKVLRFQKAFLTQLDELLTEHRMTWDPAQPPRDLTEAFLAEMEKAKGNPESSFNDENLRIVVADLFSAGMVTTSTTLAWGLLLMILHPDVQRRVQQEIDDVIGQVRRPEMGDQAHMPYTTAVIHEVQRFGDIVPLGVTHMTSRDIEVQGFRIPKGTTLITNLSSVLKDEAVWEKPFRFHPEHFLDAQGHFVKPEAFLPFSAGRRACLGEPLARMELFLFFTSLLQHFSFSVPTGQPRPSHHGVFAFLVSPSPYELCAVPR
# [7] = target: Beta-1 adrenergic receptor (Homo sapiens, UniProt P08588); test: Binding affinity to beta-1 adrenoceptor
# Sequence of Beta-1 adrenergic receptor (P08588 whole entry): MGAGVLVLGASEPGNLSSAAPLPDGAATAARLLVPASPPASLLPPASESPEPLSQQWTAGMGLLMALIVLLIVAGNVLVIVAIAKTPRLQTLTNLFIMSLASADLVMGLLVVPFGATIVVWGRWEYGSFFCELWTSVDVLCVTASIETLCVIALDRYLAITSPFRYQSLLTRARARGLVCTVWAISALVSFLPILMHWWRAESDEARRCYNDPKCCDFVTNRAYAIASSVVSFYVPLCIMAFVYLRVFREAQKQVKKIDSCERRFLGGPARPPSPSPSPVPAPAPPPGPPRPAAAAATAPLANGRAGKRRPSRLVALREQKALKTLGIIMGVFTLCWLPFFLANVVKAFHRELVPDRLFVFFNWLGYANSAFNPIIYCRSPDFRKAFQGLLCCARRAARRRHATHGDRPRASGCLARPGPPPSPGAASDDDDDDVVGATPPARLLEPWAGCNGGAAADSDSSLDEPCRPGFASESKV
# [8] = target: Sodium-dependent noradrenaline transporter (Homo sapiens, UniProt P23975); test: Binding affinity to norepinephrine transporter
# Sequence of Sodium-dependent noradrenaline transporter (P23975 whole entry): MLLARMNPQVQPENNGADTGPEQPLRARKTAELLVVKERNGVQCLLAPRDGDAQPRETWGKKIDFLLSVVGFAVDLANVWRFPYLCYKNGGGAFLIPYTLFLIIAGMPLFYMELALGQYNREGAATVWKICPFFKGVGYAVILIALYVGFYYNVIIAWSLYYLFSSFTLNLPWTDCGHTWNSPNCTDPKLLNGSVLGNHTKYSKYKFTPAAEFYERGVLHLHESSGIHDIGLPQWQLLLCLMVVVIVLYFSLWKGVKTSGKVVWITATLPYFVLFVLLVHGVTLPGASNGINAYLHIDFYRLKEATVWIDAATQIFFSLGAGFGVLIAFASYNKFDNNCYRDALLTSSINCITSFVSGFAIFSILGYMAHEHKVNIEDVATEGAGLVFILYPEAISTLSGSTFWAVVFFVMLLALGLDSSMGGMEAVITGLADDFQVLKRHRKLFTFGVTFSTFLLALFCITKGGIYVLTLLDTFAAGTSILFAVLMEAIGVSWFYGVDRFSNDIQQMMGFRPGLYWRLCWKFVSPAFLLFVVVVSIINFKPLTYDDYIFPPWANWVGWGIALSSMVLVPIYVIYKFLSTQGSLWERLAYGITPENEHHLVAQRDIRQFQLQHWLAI
# [9] = target: Sodium-dependent dopamine transporter (Homo sapiens, UniProt Q01959); test: Binding affinity to dopamine transporter
# Sequence of Sodium-dependent dopamine transporter (Q01959 whole entry): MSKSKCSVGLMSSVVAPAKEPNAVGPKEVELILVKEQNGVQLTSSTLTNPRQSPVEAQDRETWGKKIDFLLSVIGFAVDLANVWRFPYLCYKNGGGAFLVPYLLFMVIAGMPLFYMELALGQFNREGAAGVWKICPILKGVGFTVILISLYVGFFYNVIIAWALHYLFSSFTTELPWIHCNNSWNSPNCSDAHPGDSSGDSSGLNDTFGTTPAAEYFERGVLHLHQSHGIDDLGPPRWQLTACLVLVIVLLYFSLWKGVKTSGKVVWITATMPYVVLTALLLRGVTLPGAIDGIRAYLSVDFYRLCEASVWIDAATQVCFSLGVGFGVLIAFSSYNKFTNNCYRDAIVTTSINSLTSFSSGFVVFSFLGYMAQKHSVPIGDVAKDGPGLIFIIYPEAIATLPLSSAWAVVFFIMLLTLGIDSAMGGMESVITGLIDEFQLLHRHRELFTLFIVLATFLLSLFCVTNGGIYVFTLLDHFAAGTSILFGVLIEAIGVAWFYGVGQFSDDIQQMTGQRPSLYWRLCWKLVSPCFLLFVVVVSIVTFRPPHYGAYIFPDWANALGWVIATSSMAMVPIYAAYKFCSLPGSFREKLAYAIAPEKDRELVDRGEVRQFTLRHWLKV
# [10] = Volume of distribution in human; type: ADME, organism-based; details: in vivo
# [11] = Clearance in women; type: ADME, organism-based; details: female, human, in vivo
# [12] = Clearance in men; type: ADME, organism-based; details: male, human, in vivo
# [13] = Tmax in human; type: ADME, organism-based; details: in vivo
# [14] = target: Voltage-gated inwardly rectifying potassium channel KCNH2 (Homo sapiens, UniProt Q12809); test: Binding affinity to human ERG
# Sequence of Voltage-gated inwardly rectifying potassium channel KCNH2 (Q12809 whole entry): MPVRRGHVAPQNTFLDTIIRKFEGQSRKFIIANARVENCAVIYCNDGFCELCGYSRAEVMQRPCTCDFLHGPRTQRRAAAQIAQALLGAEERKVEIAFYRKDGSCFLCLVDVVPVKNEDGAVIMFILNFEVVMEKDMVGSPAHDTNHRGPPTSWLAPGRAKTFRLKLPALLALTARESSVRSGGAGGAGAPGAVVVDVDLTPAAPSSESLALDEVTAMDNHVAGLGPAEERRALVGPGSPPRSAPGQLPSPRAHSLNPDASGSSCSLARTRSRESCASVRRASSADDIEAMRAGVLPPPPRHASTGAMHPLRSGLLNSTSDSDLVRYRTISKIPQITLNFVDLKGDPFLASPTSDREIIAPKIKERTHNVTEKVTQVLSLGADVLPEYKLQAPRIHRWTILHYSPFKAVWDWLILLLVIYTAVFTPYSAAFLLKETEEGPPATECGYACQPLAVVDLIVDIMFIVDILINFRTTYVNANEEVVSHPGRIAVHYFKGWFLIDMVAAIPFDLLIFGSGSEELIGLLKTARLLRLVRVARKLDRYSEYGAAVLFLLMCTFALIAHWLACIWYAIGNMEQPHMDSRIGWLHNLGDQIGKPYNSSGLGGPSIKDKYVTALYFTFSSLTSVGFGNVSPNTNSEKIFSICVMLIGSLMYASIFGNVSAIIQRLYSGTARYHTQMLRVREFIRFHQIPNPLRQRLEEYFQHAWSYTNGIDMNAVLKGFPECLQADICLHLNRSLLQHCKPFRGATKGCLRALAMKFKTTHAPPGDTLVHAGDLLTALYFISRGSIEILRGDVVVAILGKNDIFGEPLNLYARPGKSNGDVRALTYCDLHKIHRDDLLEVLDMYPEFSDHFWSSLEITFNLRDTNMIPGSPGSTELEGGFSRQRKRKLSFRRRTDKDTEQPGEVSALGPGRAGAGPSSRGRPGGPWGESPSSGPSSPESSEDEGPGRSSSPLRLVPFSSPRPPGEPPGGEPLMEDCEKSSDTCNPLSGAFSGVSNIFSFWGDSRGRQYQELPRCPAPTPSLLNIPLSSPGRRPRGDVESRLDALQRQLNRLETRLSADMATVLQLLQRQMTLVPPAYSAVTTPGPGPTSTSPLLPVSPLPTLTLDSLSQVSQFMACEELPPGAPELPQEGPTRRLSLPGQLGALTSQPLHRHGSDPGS
# [15] = test system: Rattus norvegicus; test: Increase of bone mass in ovariectomized postmenopausal osteoporosis Sprague-Dawley rat model at 5 ug/kg, po for 5 weeks; type: functional, organism-based
# [16] = Half life in rat; type: ADME, organism-based; details: in vivo
# [17] = Volume of distribution in rat; type: ADME, organism-based; details: in vivo
# [18] = test system: Rattus norvegicus; test: Increase of new bone formation in ovariectomized postmenopausal osteoporosis Sprague-Dawley rat model at 100 umol/kg, po for 5 weeks; type: functional, organism-based
# [19] = organism: Rattus norvegicus; test: Clearance in rat; type: ADME, organism-based; details: in vivo
# [20] = Increase in parathyroid hormone release in bovine parathyroid cells; type: functional, cell-based; details: Bos taurus
# [21] = test system: Rattus norvegicus; test: Increase of bone mass in 17-beta-estradiol-treated ovariectomized postmenopausal osteoporosis Sprague-Dawley rat model at 100 umol/kg, po for 5 weeks; type: functional, organism-based
# [22] = Oral bioavailability in rat; type: ADME, organism-based; details: in vivo
# [23] = test system: Rattus norvegicus; test: Increase in plasma parathyroid hormone level in normal conscious rat at 10 umol/kg, iv by immunoradiometric assay; type: functional, organism-based
# Summary of the method: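 Normal conscious rats were given a single iv injection of 10 µmol/kg. Plasma PTH was measured over time by rat PTH(1-34) immunoradiometric assay, n = 6/group, mean ± SE.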
# [24] = test system: Rattus norvegicus; test: Increase of resorption of old bone in ovariectomized postmenopausal osteoporosis Sprague-Dawley rat model at 100 umol/kg, po for 5 weeks; type: functional, organism-based
# [25] = test system: Rattus norvegicus; test: Effect on net increase in bone mass in ovariectomized postmenopausal osteoporosis Sprague-Dawley rat model at 100 umol/kg, po for 5 weeks; type: functional, organism-based
smiles,measurement,setting,value
COc1ccc(CC(C)(C)NCC(COc2cccc(Cl)c2Cl)OC)cc1 (racemic),IC50,[1],950 nM
same,IC50,[2],> 3000 nM
COc1ccc(CC(C)(C)NCC(O)COc2ccccc2C#N)cc1 (racemic),IC50,[3],21 nM
same,EC50,[4]; read-out: EC50,20 nM
same,IC50,[1],140 nM
same,IC50,[2],45 nM
same,IC50,[5],21 nM
same,IC50,[6],36 nM
same,EC50,[7],Not Active
same,IC50,[8],300 nM
same,IC50,[9],300 nM
COc1ccc(CC(C)(C)N(C)CC(O)COc2cccc(Cl)c2Cl)cc1 (racemic),IC50,[1],2300 nM
same,IC50,[2],> 3000 nM
COc1ccc(C(C)(C)NCC(O)COc2ccccc2)cc1 (racemic),IC50,[1],> 10000 nM
same,IC50,[2],> 100000 nM
COc1ccc(CC(C)(C)NCCCOc2cccc(Cl)c2Cl)cc1,IC50,[1],930 nM
same,IC50,[2],2500 nM
COc1ccc(CC(C)(C)NCC(O)COc2cccc(Cl)c2Cl)cc1 (racemic),IC50,[3],21 nM
same,EC50,[4]; read-out: EC50,200 nM
same,IC50,[1],200 nM
same,IC50,[2],45 nM
CC(C)(Cc1ccccc1)NCC(O)COc1ccccc1 (racemic),IC50,[2],2300 nM
CCCCOCC(O)CNC(C)(C)Cc1ccc(OC)cc1 (racemic),IC50,[1],3200 nM
same,IC50,[2],2200 nM
COc1ccc(C(C)(C)CNCC(O)COc2ccccc2)cc1 (racemic),IC50,[1],> 10000 nM
same,IC50,[2],> 100000 nM
COc1ccc(CC(C)(C)NCC(O)COc2cccc(Cl)c2)cc1 (racemic),IC50,[1],1000 nM
same,IC50,[2],470 nM
CC[C@H](C)[C@H](NC(=O)[C@H](CCC(=O)O)NC(=O)[C@H](CO)NC(=O)[C@@H](NC(=O)[C@@H](N)CO)C(C)C)C(=O)N[C@@H](CCC(N)=O)C(=O)N[C@@H](CC(C)C)C(=O)N[C@@H](CCSC)C(=O)N[C@@H](Cc1cnc[nH]1)C(=O)N[C@@H](CC(N)=O)C(=O)N[C@@H](CC(C)C)C(=O)NCC(=O)N[C@@H](CCCCN)C(=O)N[C@@H](Cc1cnc[nH]1)C(=O)N[C@@H](CC(C)C)C(=O)N[C@@H](CC(N)=O)C(=O)N[C@@H](CO)C(=O)N[C@@H](CCSC)C(=O)N[C@@H](CCC(=O)O)C(=O)N[C@@H](CCCN=C(N)N)C(=O)N[C@H](C(=O)N[C@@H](CCC(=O)O)C(=O)N[C@@H](Cc1c[nH]c2ccccc12)C(=O)N[C@@H](CC(C)C)C(=O)N[C@@H](CCCN=C(N)N)C(=O)N[C@@H](CCCCN)C(=O)N[C@@H](CCCCN)C(=O)N[C@@H](CC(C)C)C(=O)N[C@@H](CCC(N)=O)C(=O)N[C@@H](CC(=O)O)C(=O)N[C@H](C(=O)N[C@@H](Cc1cnc[nH]1)C(=O)N[C@@H](CC(N)=O)C(=O)N[C@@H](Cc1ccccc1)C(=O)O)C(C)C)C(C)C [TERIPARATIDE],Vd,[10],0.12 L/kg
same,clearance,[11],1030 mL/min
same,clearance,[12],1570 mL/min
same,Tmax,[13],≤ 0.5 h
COc1ccc(CC(C)(C)NCC(O)COc2ccccc2)cc1 (racemic),IC50,[1],2300 nM
same,IC50,[2],2300 nM
COc1ccc(CCC(C)(C)NCC(O)COc2ccccc2)cc1 (racemic),IC50,[1],2780 nM
same,IC50,[2],13000 nM
COc1ccc(CCNCC(O)COc2ccccc2)cc1 (racemic),IC50,[1],> 10000 nM
same,IC50,[2],> 100000 nM
COc1ccc(CC(C)(C)NCC(O)COc2cccc(Cl)c2C#N)cc1 (racemic),IC50,[3],23 nM
same,EC50,[4],Not Active
same,IC50,[1],70 nM
same,IC50,[2],38 nM
same,IC50,[5],34 nM
same,IC50,[6],76 nM
same,EC50,[7],Not Active
same,IC50,[8],1000 nM
same,IC50,[14],3600 nM
same,IC50,[9],1100 nM
COc1ccc(CC(C)NCC(O)COc2ccccc2)cc1 (racemic),IC50,[1],> 10000 nM
same,IC50,[2],> 100000 nM
COc1ccc(CC(C)(C)NCC(O)COC(C)C)cc1 (racemic),IC50,[1],10000 nM
same,IC50,[2],6400 nM
CCCOCC(O)CNC(C)(C)Cc1ccc(OC)cc1 (racemic),IC50,[1],7000 nM
same,IC50,[2],16000 nM
COc1ccc(CC(C)(C)NCC(O)COc2ccccc2Cl)cc1 (racemic),IC50,[1],1000 nM
same,IC50,[2],490 nM
COc1ccc(CC(C)(C)NC[C@@H](O)COc2cccc(Cl)c2Cl)cc1,IC50,[3],300 nM
same,EC50,[4],Not Active
same,IC50,[1],68 nM
same,IC50,[2],38 nM
COc1ccc(CC(C)(C)NCC(O)COc2ccc3ccccc3c2)cc1 (racemic),IC50,[1],1300 nM
same,IC50,[2],1400 nM
CC(C)(Cc1ccc2ccccc2c1)NC[C@@H](O)COc1cccc(Cl)c1C#N.Cl,IC50,[3],4300 nM
same,Activity,[15],Active
same,EC50,[4],Not Active
same,IC50,[1],3 nM
same,IC50,[2],43 nM
same,half-life,[16],2 h
same,Vd,[17],11 L/kg
same,IC50,[5],2 nM
same,Activity,[18],Active
same,clearance,[19],74 mL/min/kg
same,EC50,[20],41 nM
same,Activity,[21],Active
same,bioavailability,[22],11%
same,Activity,[23],Active
same,Activity,[24],Active
same,Activity,[25],Active
same,IC50,[6],45 nM
same,EC50,[7],Not Active
same,IC50,[8],200 nM
same,IC50,[14],3000 nM
same,IC50,[9],200 nM
COc1ccc(CC(C)(C)NCC(O)COc2ccccc2OC)cc1 (racemic),IC50,[1],3500 nM
same,IC50,[2],15600 nM
COc1ccc(CC(C)(C)NC[C@H](O)COc2cccc3[nH]c(=O)[nH]c23)cc1,IC50,[3],1.3 nM
same,EC50,[4]; read-out: EC50,7 nM
same,IC50,[1],31800 nM
same,IC50,[2],11000 nM
same,IC50,[5],61 nM
same,IC50,[6],1260 nM
same,EC50,[7]; read-out: EC50,3 nM
same,IC50,[8],600 nM
same,IC50,[14],11800 nM
same,IC50,[9],1200 nM
COc1ccc(CC(C)(C)NC[C@H](O)COc2cccc(Cl)c2Cl)cc1,IC50,[3],1 nM
same,EC50,[4]; read-out: EC50,200 nM
same,IC50,[1],300 nM
same,IC50,[2],340 nM

# From ChEMBL document CHEMBL1137011, “Antagonists of the calcium receptor I. Amino alcohol-based parathyroid hormone secretagogues” (J Med Chem, 2009)
